Results from ChEMBL document CHEMBL1157466, “Antifouling activity of meroditerpenoids from the marine brown alga Halidrys siliquosa” (J Nat Prod, 2008).
Values after ≈ are worked out from the molar mass of the structure shown.

Assays:
[1] = system: Marinobacterium stanieri; assay: Antibacterial activity against Marinobacterium stanieri ATCC 27130 after 24 hrs by microtiter broth dilution method; assay type: functional
In short: (§1)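 Marine bacteria at 2×10^8 cells/mL incubated with compound (0.5, 1, 2.5, 5, 10, 25, 50, 100 µg/mL) in Mueller Hinton broth supplemented with NaCl (15 g/L), 25 °C, 24 h, 96-well format. Six replicates per treatment alongside a seawater control. MIC read against the seawater control by microtiter broth dilution.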

[2] = Toxicity against Balanus amphitrite stage 2 nauplii after 24 hrs; assay type: organism-based; conditions: amphibalanus amphitrite, in vivo
In short: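 Ten to fifteen stage-II barnacle nauplii per well in 2 mL solution; compounds at 0.5, 1, 2.5, 5, 10, 25, 50 and 100 µg/mL; six replicates per treatment and control. Swimming and dead nauplii counted after 24 h exposure; LC50 is the concentration giving 50% mortality relative to control, derived from the dose-response data.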

[3] = system: Aliivibrio fischeri; assay: Antibacterial activity against Vibrio fischeri ATCC 7744 after 24 hrs by microtiter broth dilution method; assay type: functional; in short: as §1
[4] = system: Pseudoalteromonas haloplanktis; assay: Antibacterial activity against Pseudoalteromonas haloplanktis after 24 hrs by microtiter broth dilution method; assay type: functional; in short: as §1
[5] = system: Cobetia marina; assay: Antibacterial activity against Cobetia marina ATCC 25374 after 24 hrs by microtiter broth dilution method; assay type: functional; in short: as §1
[6] = system: Amphibalanus amphitrite; assay: Antifouling activity in Balanus amphitrite assessed as inhibition of cyprid larvae settlement after 24 hrs; assay type: functional, organism-based
In short: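 Cyprids obtained by filtration 4 days after larval release from field-collected adults. 10–15 cyprids per well in 2 mL seawater containing compound at 0.5–100 µg/mL (0.5, 1, 2.5, 5, 10, 25, 50, 100). Kept in darkness at 28 °C for 24 h, six replicates. Larvae scored as dead, settled or swimming under a dissecting microscope. EC50 calculated as 50% settlement inhibition relative to the seawater control.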

[7] = Marinobacterium stanieri, ATCC 27130, 24 h, read-out: MIC
[8] = Aliivibrio fischeri, ATCC 7744, 24 h, read-out: MIC
[9] = Pseudoalteromonas haloplanktis, 24 h, read-out: MIC
[10] = Cobetia marina, ATCC 25374, 24 h, read-out: MIC
[11] = Amphibalanus amphitrite, 24 h, read-out: EC50

| Structure (SMILES) | MIC [1] [µg/mL] | LC50 at 24 h [2] [µg/mL] | MIC [3] [µg/mL] | MIC [4] [µg/mL] | MIC [5] [µg/mL] | EC50 [6] [µg/mL] | MIC [1, 7] [µg/mL] | MIC [3, 8] [µg/mL] | MIC [4, 9] [µg/mL] | MIC [5, 10] [µg/mL] | EC50 [6, 11] [µg/mL] |
| --- | --- | --- | --- | --- | --- | --- | --- | --- | --- | --- | --- |
| COc1cc(C)c(O)c(C/C=C(\C)CC(=O)/C=C(\C)CCCC(C)C(=O)C(O)C=C(C)C)c1 (stereo in doubt; 3) | 5 (≈ 10.9 µM) | > 100 | 5 (≈ 10.9 µM) | 10 (≈ 21.9 µM) | 5 (≈ 10.9 µM) |  |  |  |  |  |  |
| COc1cc(C)c(O)c(C/C=C(\C)CC(=O)/C=C(\C)CCCC(C)C(O)C(=O)C=C(C)C)c1 (stereo in doubt; 9) | 1 (≈ 2.19 µM) |  | 2.5 (≈ 5.47 µM) | 1 (≈ 2.19 µM) | 2.5 (≈ 5.47 µM) | 4 (≈ 8.76 µM) |  |  |  |  |  |
| COc1cc(C)c(O)c(C/C=C(\C)CC(=O)/C=C(/C)CCCC(C)C(=O)C(O)C=C(C)C)c1 (stereo not given) |  | 5 (≈ 10.9 µM) |  |  |  |  | 1 (≈ 2.19 µM) | 0.5 (≈ 1.09 µM) | 1 (≈ 2.19 µM) | 0.5 (≈ 1.09 µM) | 1 (≈ 2.19 µM) |
| COc1cc(C)c(O)c(C/C=C(\C)CC(=O)/C=C(\C)CCCC(C)C(=O)C(O)C=C(C)C)c1 (stereo in doubt; 4) | >100 |  | >100 | >100 | >100 |  |  |  |  |  | > 100 |
| COc1cc(C)c(O)c(C/C=C(\C)CC(=O)/C=C(\C)CCCC(C)C(O)C(=O)C=C(C)C)c1 (stereo in doubt; 8) | 10 (≈ 21.9 µM) | > 100 | 25 (≈ 54.7 µM) | 10 (≈ 21.9 µM) | 10 (≈ 21.9 µM) | > 100 |  |  |  |  |  |
| COc1cc(C)c(O)c(C/C=C(\C)CC(=O)/C=C(/C)CCCC(C)C(O)C(=O)C=C(C)C)c1 (stereo not given) |  | > 100 |  |  |  |  | > 100 | > 100 | > 100 | > 100 | > 100 |
| COc1cc(C)c(O)c(C/C=C(\C)CC(O)/C=C(\C)CCCC(C)C(=O)C(O)C=C(C)C)c1 (stereo not given) |  | 10 (≈ 21.8 µM) |  |  |  |  | 1 (≈ 2.18 µM) | 0.5 (≈ 1.09 µM) | 1 (≈ 2.18 µM) | 1 (≈ 2.18 µM) | 5 (≈ 10.9 µM) |
| COc1cc(C)c2c(c1)C=CC(C)(CC(=O)/C=C(\C)CCCC(C)[C@@H](O)C(=O)C=C(C)C)O2 (stereo not given in full) |  | > 100 |  |  |  |  | > 100 | > 100 | > 100 | > 100 | > 100 |
